Measured values as given in ChEMBL document CHEMBL1126688, “Interphenylene 7-oxabicyclo[2.2.1]heptane oxazoles. Highly potent, selective, and long-acting thromboxane A2 receptor antagonists” (J Med Chem, 1993).

Tests used:
[1] = system: Mus musculus; experiment: In vivo duration of action required to prevent death in mice, after iv administration of U-46619 (2 mg/kg) at 10 mg/kg po administration of compound
[2] = system: Mus musculus; experiment: In vivo duration of action required to prevent death in mice, after i.v. administration of U-46619 (2 mg/kg) at 0.2 mg/kg p.o.; conditions: po
[3] = species: Homo sapiens; experiment: Inhibitory activity against platelet aggregation, induced by U-46619 in human platelet rich plasma; assay type: functional; conditions: read-out: I50
How it was run: (§1)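 Human platelet-rich plasma. Aggregation was induced by exogenous arachidonic acid or by the TxA2 mimetic U-46,619, each at a single fixed agonist level. I50 was taken as the antagonist concentration giving 50% inhibition of aggregation.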

[4] = target: T1, Thromboxane A2 receptor (Homo sapiens, UniProt P21731); experiment: Inhibitory binding activity against TXA2 receptor in human platelet membrane, using [3H]-SQ 29548 as the radioligand
T1 sequence (P21731 whole entry): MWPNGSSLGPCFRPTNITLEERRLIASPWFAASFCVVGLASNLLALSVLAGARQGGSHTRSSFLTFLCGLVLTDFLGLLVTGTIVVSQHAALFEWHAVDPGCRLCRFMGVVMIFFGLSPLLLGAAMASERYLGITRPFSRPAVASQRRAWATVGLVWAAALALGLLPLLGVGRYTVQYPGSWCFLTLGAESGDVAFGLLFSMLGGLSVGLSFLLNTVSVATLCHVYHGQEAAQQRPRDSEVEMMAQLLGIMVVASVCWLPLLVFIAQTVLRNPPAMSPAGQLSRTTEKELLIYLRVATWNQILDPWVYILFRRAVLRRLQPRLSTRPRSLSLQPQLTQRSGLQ
How it was run: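 Competition binding of [3H]-SQ 29,548 to TxA2 receptors in human platelet membranes, measured as inhibition of specific binding. Kd (inhibition constant) was calculated from each compound's I50 value. A slope factor is also reported.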

[5] = species: Homo sapiens; experiment: Inhibitory activity against platelet aggregation, induced by arachidonic acid in human platelet rich plasma; assay type: functional; conditions: read-out: I50
How it was run: as §1

[6] = Partition coefficient (logP); assay type: physicochemical; conditions: octanol/water
How it was run: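 log P came from reversed-phase TLC Rm values on C18 plates. Eluent was acetone in 0.5 M aqueous KBr, buffered with 0.25 N triethylammonium phosphate to pH 7.3. Values were converted with a calibration curve built from shake-flask partition coefficients (pH 7.0) of seven oxabicycloheptane compounds spanning a range of lipophilicities.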

Work on O=C(O)CCc1ccccc1CC1C2CCC(O2)C1c1nc(C(=O)NCCc2ccc(Cl)cc2)co1 (stereo unspecified) yielded a T50 [1] of 38.7 h, a T50 [2] of 22.7 h and an IC50 [3] of 14 nM. It also gave a Kd [4] of 1.3 nM, an IC50 [5] of 4 nM and a logP [6] of 1.55.
